Test results published in ChEMBL document CHEMBL5107950, “Structure-based design of haloperidol analogues as inhibitors of acetyltransferase Eis from Mycobacterium tuberculosis to overcome kanamycin resistance” (RSC Med Chem, 2021).
≈ marks a conversion by molar mass, not a printed value. Calls of active or inactive are those of the source. The calls are words filed in the database; no cut-off is given here.

What was measured:
[1] = target: T1, N-acetyltransferase Eis (Mycobacterium tuberculosis (strain ATCC 25618 / H37Rv), UniProt P9WFK7); experiment: Inhibition of Mycobacterium tuberculosis Eis assessed as Eis-mediated kanamycin acetylation preincubated for 10 mins followed by substrate addition and measured for 2 to 5 mins using acetyl-CoA as substrate in presence of kanamycin by UV-Vis spectroscopy analysis
T1 sequence (P9WFK7 whole entry): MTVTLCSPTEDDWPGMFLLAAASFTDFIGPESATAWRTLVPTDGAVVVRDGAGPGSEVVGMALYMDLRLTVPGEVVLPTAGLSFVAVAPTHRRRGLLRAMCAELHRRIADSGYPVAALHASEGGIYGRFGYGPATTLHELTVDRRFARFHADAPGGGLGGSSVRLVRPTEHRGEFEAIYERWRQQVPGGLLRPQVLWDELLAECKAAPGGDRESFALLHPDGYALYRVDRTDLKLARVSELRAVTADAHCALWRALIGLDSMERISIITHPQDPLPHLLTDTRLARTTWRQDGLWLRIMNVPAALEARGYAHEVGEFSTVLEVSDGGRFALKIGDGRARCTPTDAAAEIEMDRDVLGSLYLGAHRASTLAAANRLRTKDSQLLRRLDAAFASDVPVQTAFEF
How it was run: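 Recombinant Eis (1 µM) mixed with KAN (400 µM) in 50 mM Tris-HCl pH 8.0 and preincubated 10 min with 5-fold serially diluted inhibitor (10% DMSO in buffer). Reaction started with AcCoA and DTNB (2 mM each, as added). Absorbance read every 30 s for 20 min. Initial rates (first 2-5 min) fitted to Hill plot for IC50. At least triplicate.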

[2] = system: Mycobacterium tuberculosis; experiment: Potentiation of kanamycin-induced antibacterial activity against Mycobacterium tuberculosis H37Rv assessed as kanamycin MIC incubated for 1 day followed by kanamycin addition for 6 days and by Alamar blue assay; assay type: functional; conditions: 168 h, time 7 day
How it was run: (§1)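 Mtb in 7H9 + 10% ADC, 0.05% Tween 80, 0.4% glycerol at 37 °C. Inoculum adjusted to OD600 0.2, diluted 1:25. Cells preincubated 24 h at 37 °C with compound (100 µL of 200 µM solution). KAN then added: H37Rv at 2.5 and 1.25 µg/mL; K204 at 10, 5, 2.5, 1.25 µg/mL. Incubated 6 days, AlamarBlue added, colour read at 24 and 48 h. MIC = lowest KAN with no colour change. At least twice in duplicate.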

[3] = system: Mycobacterium tuberculosis; experiment: Potentiation of kanamycin-induced antibacterial activity against Mycobacterium tuberculosis K204 assessed as kanamycin MIC incubated for 1 day followed by kanamycin addition for 6 days and by Alamar blue assay; assay type: functional; conditions: K204, 168 h, time 7 day; how it was run: as §1
[4] = system: Mycolicibacterium smegmatis; experiment: Antibacterial activity against Mycobacterium smegmatis mc2 155 assessed as inhibition of bacterial growth incubated upto 3 weeks hrs by resazurin dye based double-dilution method; assay type: functional; conditions: mc2 155, 504 h
How it was run: (§2)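 Double-dilution broth MIC. Media: M. smegmatis, Mueller-Hinton; M. abscessus, 7H9 + 0.05% Tween80 + 0.4% glycerol; mc²6230, 7H9 + 0.05% tyloxapol, 0.5% glycerol, 10% OADC, 0.2% casamino acids, 24 µg/mL pantothenate; other mycobacteria, 7H9 + 0.05% Tween80, 0.4% glycerol, 10% ADC. Inoculum from agar set to 0.5 McFarland, then diluted 1:100.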

[5] = system: Mycobacteroides abscessus; experiment: Antibacterial activity against Mycobacterium abscessus ATCC 19977 assessed as inhibition of bacterial growth incubated upto 3 weeks hrs by resazurin dye based double-dilution method; assay type: functional; conditions: ATCC 19977, 504 h; how it was run: as §2
[6] = system: Mycobacterium intracellulare; experiment: Antibacterial activity against Mycobacterium intracellulare ATCC 13950 assessed as inhibition of bacterial growth incubated upto 3 weeks hrs by resazurin dye based double-dilution method; assay type: functional; conditions: ATCC 13950, 504 h; how it was run: as §2
[7] = system: Mycobacterium avium; experiment: Antibacterial activity against Mycobacterium avium ATCC 25921 assessed as inhibition of bacterial growth incubated upto 3 weeks hrs by resazurin dye based double-dilution method; assay type: functional; conditions: ATCC 25921, 504 h; how it was run: as §2
[8] = system: Mycobacterium tuberculosis; experiment: Antibacterial activity against Mycobacterium tuberculosis H37Ra ATCC NRS22 assessed as inhibition of bacterial growth incubated upto 3 weeks hrs by resazurin dye based double-dilution method; assay type: functional; conditions: H37Ra ATCC NRS22, 504 h; how it was run: as §2
[9] = system: Mycolicibacterium smegmatis; experiment: Synergistic antibacterial activity against Mycobacterium smegmatis mc2 155 assessed as fold reduction in MIC value at 8 ug/ml in presence of spectinomycin by checkerboard assay; assay type: functional; conditions: dose 8 µg/ml
[10] = system: Mycolicibacterium smegmatis; experiment: Synergistic antibacterial activity against Mycobacterium smegmatis mc2 155 assessed as fold reduction in MIC value at 8 ug/ml in presence of clarithromycin by checkerboard assay; assay type: functional; conditions: dose 8 µg/ml
[11] = system: Mycolicibacterium smegmatis; experiment: Synergistic antibacterial activity against Mycobacterium smegmatis mc2 155 assessed as fold reduction in MIC value at 8 ug/ml in presence of clofazimine by checkerboard assay; assay type: functional, organism-based; conditions: dose 8.0 µg/ml
[12] = system: Mycobacteroides abscessus; experiment: Synergistic antibacterial activity against Mycobacterium abscessus ATCC 19977 assessed as reduction in bacterial growth presence of spectinomycin by checkerboard assay; assay type: functional, organism-based
How it was run: (§3)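 Checkerboard in 96-well plates. Antibiotic two-fold serially diluted along columns, haloperidol derivative two-fold along rows. Bacteria prepared as for the MIC determination. MICs alone and in combination used to calculate FICI. At least duplicate independent trials.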

[13] = system: Mycobacteroides abscessus; experiment: Synergistic antibacterial activity against Mycobacterium abscessus ATCC 19977 in presence of clofazimine by checkerboard assay; assay type: functional, organism-based; how it was run: as §3
[14] = system: Mycobacterium intracellulare; experiment: Antibacterial activity against Mycobacterium intracellulare ATCC 13950 in presence of spectinomycin by checkerboard assay; assay type: functional, organism-based; how it was run: as §3
[15] = system: Mycobacterium intracellulare; experiment: Antibacterial activity against Mycobacterium intracellulare ATCC 13950 in presence of clarithromycin by checkerboard assay; assay type: functional, organism-based; how it was run: as §3
[16] = system: Mycobacterium intracellulare; experiment: Antibacterial activity against Mycobacterium intracellulare ATCC 13950 in presence of clofazimine by checkerboard assay; assay type: functional, organism-based; how it was run: as §3
[17] = system: Mycobacterium avium; experiment: Antibacterial activity against Mycobacterium avium ATCC 25921 in presence of spectinomycin by checkerboard assay; assay type: functional, organism-based; how it was run: as §3
[18] = system: Mycobacterium avium; experiment: Antibacterial activity against Mycobacterium avium ATCC 25921 in presence of clarithromycin by checkerboard assay; assay type: functional, organism-based; how it was run: as §3
[19] = system: Mycobacterium avium; experiment: Antibacterial activity against Mycobacterium avium ATCC 25921 in presence of clofazimine by checkerboard assay; assay type: functional, organism-based; how it was run: as §3
[20] = system: Mycobacterium tuberculosis; experiment: Synergistic antibacterial activity against Mycobacterium tuberculosis H37Ra ATCC NRS22 in presence of spectinomycin by checkerboard assay; assay type: functional, organism-based; how it was run: as §3
[21] = Metabolic stability in human liver microsomes at 2 to 4 uM incubated for 30 mins by LC-MS/MS analysis; assay type: ADME, Microsome; conditions: dose 2-4 µM, read-out: Stability
[22] = Metabolic stability in mouse liver microsomes at 2 to 4 uM incubated for 30 mins by LC-MS/MS analysis; assay type: ADME, Microsome; conditions: dose 2-4 µM, read-out: Stability
[23] = system: Mycobacterium tuberculosis; experiment: Antibacterial activity against Mycobacterium tuberculosis H37Rv assessed as inhibition of bacterial growth at 100 uM incubated for 24 hrs by Alamar blue assay; assay type: functional, organism-based
[24] = system: Mycobacterium tuberculosis; experiment: Antibacterial activity against Mycobacterium tuberculosis K204 assessed as inhibition of bacterial growth at 100 uM incubated for 24 hrs by Alamar blue assay; assay type: functional, organism-based
[25] = system: Escherichia coli; experiment: Antibacterial activity against Escherichia coli MC1061 assessed as inhibition of bacterial growth incubated upto 3 weeks hrs by resazurin dye based double-dilution method; assay type: functional, organism-based
[26] = system: A549; experiment: Cytotoxicity against human A549 cells assessed as reduction in cell viability at 25 uM incubated for 24 hrs by resazurin assay; assay type: toxicity, cell-based; conditions: a549, 24 h
How it was run: (§4)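 Resazurin viability assay in DMEM + 10% FBS, 1% penicillin/streptomycin, 37 °C, 5% CO₂. Seeding: HEK-293 and J774A.1 at 1×10^4 cells/mL, A549 at 5×10^3 cells/mL. After 24 h, compounds added (0.78-200 μM, 0.5% DMSO final). Resazurin added 24 h later, read after 6 h. 1% Triton X as positive control. Quadruplicate.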

[27] = system: HEK293; experiment: Cytotoxicity against human HEK293 cells assessed as reduction in cell viability at 25 uM incubated for 24 hrs by resazurin assay; assay type: toxicity, cell-based; conditions: hek293, 24 h; how it was run: as §4
[28] = system: J774.A1; experiment: Cytotoxicity against mouse J774.A1 cells assessed as reduction in cell viability at 25 uM incubated for 24 hrs by resazurin assay; assay type: toxicity, cell-based; conditions: j774.a1, 24 h; how it was run: as §4
[29] = target: T1, N-acetyltransferase Eis; experiment: Competitive inhibition of Mycobacterium tuberculosis Eis assessed as reduction in Eis-mediated kanamycin acetylation preincubated for 10 mins followed by substrate addition and measured for 2 to 5 mins using acetyl-CoA as substrate in presence of kanamycin by Lineweaver-Burk plot analysis
How it was run: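 Same DTNB-coupled Eis acetylation assay used for IC50, run as Michaelis-Menten kinetics with inhibitor at 0-1 μM. Vmax and Km from these fits used to determine mode of inhibition. Quadruplicate.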

[30] = system: Mycobacteroides abscessus; experiment: Synergistic antibacterial activity against Mycobacterium abscessus ATCC 19977 in presence of clarithromycin by checkerboard assay; assay type: functional, organism-based; how it was run: as §3

SMILES	IC50 [1] [µM]	MIC [2] [µg/mL]	MIC [3] [µg/mL]	MIC [4] [µM]	MIC [5] [µM]	MIC [6] [µM]	MIC [7] [µM]	MIC [8] [µM]	fold change (FC) [9]	fold change (FC) [10]	Activity [11]	Activity [12]	Activity [13]	Activity [14]	Activity [15]	Activity [16]	Activity [17]	Activity [18]	Activity [19]	Activity [20]	other results
O=C(CCCN1CCC(O)(c2ccc(Br)cc2)CC1)c1ccc(Cl)cc1	1.1	≤ 1.25	10	31.3 (≈ 13.7 µg/mL)	> 62.5	62.5 (≈ 27.3 µg/mL)	> 62.5	7.8 (≈ 3.41 µg/mL)	16	4	Active	Active	Active	Active	Active	Active	Active	Active	Active	Active	remaining at 0.5 h [21]: 36%; remaining at 0.5 h [22]: 83%
CC(C)(C)c1ccc(C(=O)CCCN2CCC(O)(c3ccc(Cl)cc3)CC2)cc1	> 200			15.6 (≈ 6.46 µg/mL)	> 62.5	7.8 (≈ 3.23 µg/mL)	7.8 (≈ 3.23 µg/mL)	3.9 (≈ 1.61 µg/mL)	16	4											inhibition [23]: Active; inhibition [24]: Active; inhibition [25]: Active; Activity [26]: Toxic; Activity [27]: Toxic; Activity [28]: Toxic; remaining at 0.5 h [21]: 60%; remaining at 0.5 h [22]: 68%
O=C(CCCN1CCC(O)(c2ccc(F)cc2)CC1)c1ccc(F)cc1	0.76	≤ 1.25	5	> 62.5	> 62.5	> 62.5	> 62.5	> 62.5	16	4											Ki [29]: 0.91 µM
O=C(CCCN1CCC(O)(c2ccc(F)cc2)CC1)c1ccc(Cl)cc1	2.6	≤ 1.25	10	> 62.5	> 62.5	> 62.5	> 62.5	> 62.5	16	4	Active	Active	Active	Active	Active	Active	Active	Active	Active	Active	Activity [30]: Active
